Measurements published in ChEMBL document CHEMBL1154951, “Discovery of potent and bioavailable GSK-3beta inhibitors” (Bioorg Med Chem Lett, 2010).
Values after ≈ are worked out from the molar mass of the structure shown. Active and inactive are the calls of the source. No cut-off for these calls is given here.

Tests used:
Rattus norvegicus [1] = assay: AUC in rat at 25 mg/kg, po; conditions: plasma
[2] = Aqueous solubility at pH 6.6; format: physicochemical
[3] = biological target: Protein kinase C alpha type (Homo sapiens, UniProt P17252); assay: Inhibition of PKCalpha
Rattus norvegicus [4] = assay: Cmax in rat at 25 mg/kg, po; conditions: in vivo
[5] = biological target: Glycogen synthase kinase-3 beta (Homo sapiens, UniProt P49841); assay: Inhibition of human recombinant GSK3-beta assessed as [gamma33]ATP transfer to biotinylated CREB-peptide substrate after 1 hr by scintillation counting
Mus musculus [6] = assay: AUC in mouse at 10 mg/kg, ip; format: ADME, organism-based, Plasma; design: dose 10 mg/kg, route intraperitoneal; conditions: in vivo, BLD = below limit of detection
Mus musculus [7] = assay: Cmax in mouse at 10 mg/kg, ip; format: ADME, organism-based; design: dose 10 mg/kg, route intraperitoneal; conditions: in vivo, BLD = below limit of detection
Aurora kinase A = Aurora kinase A (Homo sapiens, UniProt O14965); assay: Inhibition of AURKA
Procedure, shortened: (§1)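 Competition binding assay giving binding constant (Kd) from an 11-point quantitative affinity curve against each kinase in a selectivity panel; values reported in µM and as ratio over GSK3b.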

[8] = biological target: Interferon-induced, double-stranded RNA-activated protein kinase (Homo sapiens, UniProt P19525); assay: Inhibition of PRKR
Procedure, shortened: as §1

[9] = biological target: Dual specificity tyrosine-phosphorylation-regulated kinase 1B (Homo sapiens, UniProt Q9Y463); assay: Inhibition of DYRK1B
Procedure, shortened: as §1

Aurora kinase C = Aurora kinase C (Homo sapiens, UniProt Q9UQB9); assay: Inhibition of AURKC
Procedure, shortened: (§2)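 Affinity measured as a binding constant (Kd) in a quantitative competition binding assay, not as a catalytic activity read-out. An 11-point concentration curve was run for each kinase. Kd values are given in µM. Each value is also expressed as a ratio over the Kd for GSK3b.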

[10] = biological target: Dual specificity protein kinase CLK2 (Homo sapiens, UniProt P49760); assay: Inhibition of CLK2
Procedure, shortened: as §2

[11] = biological target: Cyclin-dependent kinase 17 (Homo sapiens, UniProt Q00537); assay: Inhibition of PCTK2
Procedure, shortened: as §2

[12] = biological target: Cyclin-dependent kinase 9 (Homo sapiens, UniProt P50750); assay: Inhibition of CDK9
Procedure, shortened: as §1

[13] = biological target: Glycogen synthase kinase-3 alpha (Homo sapiens, UniProt P49840); assay: Inhibition of GSK3alpha
Procedure, shortened: as §2

Aurora kinase B = Aurora kinase B (Homo sapiens, UniProt Q96GD4); assay: Inhibition of AURKB
Procedure, shortened: as §2

[14] = biological target: Mitogen-activated protein kinase 6 (Homo sapiens, UniProt Q16659); assay: Inhibition of ERK3
Procedure, shortened: as §2

[15] = biological target: Cyclin-dependent kinase 3 (Homo sapiens, UniProt Q00526); assay: Inhibition of CDK3
Procedure, shortened: as §1

[16] = biological target: Cyclin-dependent kinase 7 (Homo sapiens, UniProt P50613); assay: Inhibition of CDK7
Procedure, shortened: as §2

[17] = biological target: Serine/threonine-protein kinase PLK1 (Homo sapiens, UniProt P53350); assay: Inhibition of PLK1
Procedure, shortened: as §2

Rattus norvegicus [18] = assay: Antiosteoporosis activity in ovariectomized rat assessed as increase in bone mineral density in L5 vertebra at 30 mg/kg, po QD for 3 weeks by bone densitometer relative to control; format: functional, organism-based; design: dose 30 mg/kg
[19] = biological target: Cyclin-dependent kinase 5 (Homo sapiens, UniProt Q00535); assay: Inhibition of CDK5
Procedure, shortened: as §2

[20] = biological target: Dual specificity protein kinase CLK1 (Homo sapiens, UniProt P49759); assay: Inhibition of CLK1
Procedure, shortened: as §2

[21] = biological target: Dual specificity protein kinase TTK (Homo sapiens, UniProt P33981); assay: Inhibition of TTK
Procedure, shortened: as §2

[22] = biological target: Mitogen-activated protein kinase 1 (Homo sapiens, UniProt P28482); assay: Inhibition of ERK2
Procedure, shortened: as §2

[23] = biological target: Serine/threonine-protein kinase 16 (Homo sapiens, UniProt O75716); assay: Inhibition of STK16
Procedure, shortened: as §2

Rattus norvegicus [24] = assay: Antiosteoporosis activity in ovariectomized rat assessed as increase in bone mineral density in proximal tibia at 30 mg/kg, po QD for 3 weeks by bone densitometer relative to control; format: functional, organism-based; design: dose 30 mg/kg
[25] = biological target: Serine/threonine-protein kinase PLK3 (Homo sapiens, UniProt Q9H4B4); assay: Inhibition of PLK3
Procedure, shortened: as §2

[26] = biological target: Cyclin-dependent kinase 8 (Homo sapiens, UniProt P49336); assay: Inhibition of CDK8
Procedure, shortened: as §2

[27] = biological target: Mitogen-activated protein kinase 15 (Homo sapiens, UniProt Q8TD08); assay: Inhibition of ERK8
Procedure, shortened: as §2

[28] = biological target: Cyclin-dependent kinase 18 (Homo sapiens, UniProt Q07002); assay: Inhibition of PCTK3
Procedure, shortened: as §2

Rattus norvegicus [29] = assay: Antiosteoporosis activity in ovariectomized rat assessed as increase in bone mineral density in distal femur at 30 mg/kg, po QD for 3 weeks by bone densitometer relative to control; format: functional, organism-based; design: dose 30 mg/kg
[30] = biological target: Dual specificity protein kinase CLK3 (Homo sapiens, UniProt P49761); assay: Inhibition of CLK3
Procedure, shortened: as §2

[31] = biological target: Cyclin-dependent kinase 19 (Homo sapiens, UniProt Q9BWU1); assay: Inhibition of CDK11
Procedure, shortened: as §2

[32] = biological target: Cyclin-dependent kinase 2 (Homo sapiens, UniProt P24941); assay: Inhibition of CDK2
Procedure, shortened: as §2

[33] = biological target: Mitogen-activated protein kinase 7 (Homo sapiens, UniProt Q13164); assay: Inhibition of ERK5
Procedure, shortened: as §2

[34] = biological target: Dual specificity protein kinase CLK4 (Homo sapiens, UniProt Q9HAZ1); assay: Inhibition of CLK4
Procedure, shortened: as §2

[35] = biological target: Mitogen-activated protein kinase 3 (Homo sapiens, UniProt P27361); assay: Inhibition of ERK1
Procedure, shortened: as §2

[36] = biological target: Serine/threonine-protein kinase PLK4 (Homo sapiens, UniProt O00444); assay: Inhibition of PLK4
Procedure, shortened: as §2

Rattus norvegicus [37] = assay: Antiosteoporosis activity in ovariectomized rat assessed as increase in bone mineral density in whole femur at 30 mg/kg, po QD for 3 weeks by bone densitometer relative to control; format: functional, organism-based; design: dose 30 mg/kg
[38] = biological target: Mitogen-activated protein kinase 4 (Homo sapiens, UniProt P31152); assay: Inhibition of ERK4
Procedure, shortened: as §2

Glycogen synthase kinase-3 beta, sequence (P49841 whole entry): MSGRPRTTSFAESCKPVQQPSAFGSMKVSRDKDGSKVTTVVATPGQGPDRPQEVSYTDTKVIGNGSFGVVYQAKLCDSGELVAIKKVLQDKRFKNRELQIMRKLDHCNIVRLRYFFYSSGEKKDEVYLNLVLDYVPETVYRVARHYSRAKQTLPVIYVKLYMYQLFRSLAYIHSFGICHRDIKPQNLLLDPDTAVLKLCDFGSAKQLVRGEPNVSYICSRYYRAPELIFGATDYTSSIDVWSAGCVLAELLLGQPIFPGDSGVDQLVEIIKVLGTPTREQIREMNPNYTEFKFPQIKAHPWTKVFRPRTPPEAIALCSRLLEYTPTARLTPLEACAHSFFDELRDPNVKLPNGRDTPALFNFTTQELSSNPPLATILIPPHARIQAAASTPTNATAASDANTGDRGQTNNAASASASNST
Aurora kinase C, sequence (Q9UQB9 whole entry): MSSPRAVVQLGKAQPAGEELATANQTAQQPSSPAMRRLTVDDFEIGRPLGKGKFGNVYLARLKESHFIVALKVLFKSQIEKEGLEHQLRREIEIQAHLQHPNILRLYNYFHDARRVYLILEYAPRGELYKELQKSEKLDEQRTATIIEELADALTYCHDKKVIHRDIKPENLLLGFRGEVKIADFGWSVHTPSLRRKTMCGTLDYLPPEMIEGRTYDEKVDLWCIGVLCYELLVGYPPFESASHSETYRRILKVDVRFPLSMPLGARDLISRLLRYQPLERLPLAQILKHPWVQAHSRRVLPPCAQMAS
Cyclin-dependent kinase 18, sequence (Q07002 whole entry): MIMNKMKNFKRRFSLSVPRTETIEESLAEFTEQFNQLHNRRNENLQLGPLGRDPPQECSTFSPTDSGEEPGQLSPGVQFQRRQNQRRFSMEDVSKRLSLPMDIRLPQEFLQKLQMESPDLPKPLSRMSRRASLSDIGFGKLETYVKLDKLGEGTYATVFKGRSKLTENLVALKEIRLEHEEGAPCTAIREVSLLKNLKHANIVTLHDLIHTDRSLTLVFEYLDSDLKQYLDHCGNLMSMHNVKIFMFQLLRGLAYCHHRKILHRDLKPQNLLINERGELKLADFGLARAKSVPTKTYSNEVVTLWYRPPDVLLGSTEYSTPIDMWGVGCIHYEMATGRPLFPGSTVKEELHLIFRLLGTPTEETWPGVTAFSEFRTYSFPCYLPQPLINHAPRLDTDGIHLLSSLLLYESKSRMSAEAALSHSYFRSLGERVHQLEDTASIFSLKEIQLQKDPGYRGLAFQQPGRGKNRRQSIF
Cyclin-dependent kinase 17, sequence (Q00537 whole entry): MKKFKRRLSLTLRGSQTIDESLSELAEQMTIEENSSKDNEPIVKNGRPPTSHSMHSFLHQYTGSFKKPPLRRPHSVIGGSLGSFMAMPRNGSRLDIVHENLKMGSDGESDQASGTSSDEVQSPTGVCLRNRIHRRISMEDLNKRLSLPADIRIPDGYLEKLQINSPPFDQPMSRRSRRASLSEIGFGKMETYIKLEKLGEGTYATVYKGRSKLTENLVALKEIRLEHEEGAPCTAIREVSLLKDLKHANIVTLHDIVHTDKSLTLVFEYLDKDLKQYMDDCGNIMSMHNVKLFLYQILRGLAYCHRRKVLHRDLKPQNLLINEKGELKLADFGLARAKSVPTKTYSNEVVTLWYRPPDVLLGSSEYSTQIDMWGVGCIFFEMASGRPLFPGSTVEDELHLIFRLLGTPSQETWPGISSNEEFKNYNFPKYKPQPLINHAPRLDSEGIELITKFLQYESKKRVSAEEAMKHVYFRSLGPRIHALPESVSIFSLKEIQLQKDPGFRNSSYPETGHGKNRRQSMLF
Dual specificity protein kinase CLK4, sequence (Q9HAZ1 whole entry): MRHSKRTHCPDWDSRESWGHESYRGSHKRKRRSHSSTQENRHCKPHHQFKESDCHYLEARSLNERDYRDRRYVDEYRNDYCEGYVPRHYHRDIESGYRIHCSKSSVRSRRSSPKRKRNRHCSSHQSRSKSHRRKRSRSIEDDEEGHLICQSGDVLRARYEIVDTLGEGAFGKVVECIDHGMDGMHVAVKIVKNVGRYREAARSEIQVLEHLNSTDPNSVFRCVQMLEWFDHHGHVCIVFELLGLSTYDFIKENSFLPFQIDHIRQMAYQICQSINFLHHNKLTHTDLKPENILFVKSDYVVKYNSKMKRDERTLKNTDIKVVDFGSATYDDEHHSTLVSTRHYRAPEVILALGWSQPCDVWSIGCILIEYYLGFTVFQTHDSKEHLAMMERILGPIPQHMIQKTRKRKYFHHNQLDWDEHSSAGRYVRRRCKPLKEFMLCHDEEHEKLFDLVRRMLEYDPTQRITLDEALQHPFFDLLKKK
Mitogen-activated protein kinase 15, sequence (Q8TD08 whole entry): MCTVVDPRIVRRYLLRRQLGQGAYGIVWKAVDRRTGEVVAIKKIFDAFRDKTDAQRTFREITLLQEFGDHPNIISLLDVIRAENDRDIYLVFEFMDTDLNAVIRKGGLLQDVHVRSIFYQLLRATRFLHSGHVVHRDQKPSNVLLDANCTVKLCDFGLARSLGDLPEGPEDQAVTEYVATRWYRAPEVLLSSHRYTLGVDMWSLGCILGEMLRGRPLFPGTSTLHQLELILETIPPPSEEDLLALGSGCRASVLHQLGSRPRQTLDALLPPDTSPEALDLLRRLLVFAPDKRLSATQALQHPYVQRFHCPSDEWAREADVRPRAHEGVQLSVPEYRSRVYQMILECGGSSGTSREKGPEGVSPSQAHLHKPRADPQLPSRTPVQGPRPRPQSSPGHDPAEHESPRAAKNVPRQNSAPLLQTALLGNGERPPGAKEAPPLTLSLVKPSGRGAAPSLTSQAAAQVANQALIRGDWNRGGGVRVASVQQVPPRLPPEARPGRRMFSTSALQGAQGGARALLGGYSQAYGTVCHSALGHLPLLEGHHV
Mitogen-activated protein kinase 7, sequence (Q13164 whole entry): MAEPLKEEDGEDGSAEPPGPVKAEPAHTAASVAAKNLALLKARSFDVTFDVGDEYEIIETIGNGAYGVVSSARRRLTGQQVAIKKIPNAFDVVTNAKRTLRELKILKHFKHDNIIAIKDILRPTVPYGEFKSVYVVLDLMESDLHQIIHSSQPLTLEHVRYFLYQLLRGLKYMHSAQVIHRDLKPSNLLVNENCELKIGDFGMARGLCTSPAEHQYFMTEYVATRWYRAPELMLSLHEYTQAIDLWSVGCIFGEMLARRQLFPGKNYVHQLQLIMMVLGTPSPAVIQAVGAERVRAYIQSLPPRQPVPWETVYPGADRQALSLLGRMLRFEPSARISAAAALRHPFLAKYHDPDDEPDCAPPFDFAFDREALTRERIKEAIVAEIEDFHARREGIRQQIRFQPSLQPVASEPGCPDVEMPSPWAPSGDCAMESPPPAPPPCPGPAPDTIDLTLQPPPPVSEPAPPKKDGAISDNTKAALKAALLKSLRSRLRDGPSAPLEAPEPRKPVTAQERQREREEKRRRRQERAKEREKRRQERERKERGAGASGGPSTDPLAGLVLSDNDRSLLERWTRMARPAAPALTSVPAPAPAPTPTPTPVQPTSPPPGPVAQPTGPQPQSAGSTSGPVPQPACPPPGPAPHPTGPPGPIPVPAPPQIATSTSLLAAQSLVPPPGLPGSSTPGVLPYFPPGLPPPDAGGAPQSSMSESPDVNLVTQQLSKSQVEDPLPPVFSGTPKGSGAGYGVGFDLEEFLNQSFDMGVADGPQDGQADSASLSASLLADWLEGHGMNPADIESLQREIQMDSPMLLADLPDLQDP
Serine/threonine-protein kinase PLK1, sequence (P53350 whole entry): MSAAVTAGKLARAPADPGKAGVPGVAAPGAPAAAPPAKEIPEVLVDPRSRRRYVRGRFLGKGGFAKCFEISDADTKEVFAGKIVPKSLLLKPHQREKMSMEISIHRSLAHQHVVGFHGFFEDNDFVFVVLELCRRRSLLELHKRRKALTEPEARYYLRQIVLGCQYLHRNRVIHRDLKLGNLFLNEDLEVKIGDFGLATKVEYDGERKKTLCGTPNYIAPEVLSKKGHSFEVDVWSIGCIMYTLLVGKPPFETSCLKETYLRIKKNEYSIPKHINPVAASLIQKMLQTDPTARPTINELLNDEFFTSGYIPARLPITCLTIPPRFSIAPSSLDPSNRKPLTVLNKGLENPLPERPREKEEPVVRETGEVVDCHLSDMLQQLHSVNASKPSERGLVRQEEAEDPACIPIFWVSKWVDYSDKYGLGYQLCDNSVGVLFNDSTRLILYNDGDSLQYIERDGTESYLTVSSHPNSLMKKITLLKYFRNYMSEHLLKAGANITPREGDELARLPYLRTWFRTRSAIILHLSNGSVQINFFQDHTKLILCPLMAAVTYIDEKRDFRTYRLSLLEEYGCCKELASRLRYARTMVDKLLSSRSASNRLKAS

## Cn1cc(C2=C(c3cccc(NCC(O)CO)c3)C(=O)NC2=O)c2cc(Cl)ccc21 (racemic)
Rattus norvegicus [1]
  AUC: 100 ng·h/mL
[2]
  solubility: 42 µg/mL (≈ 98.6 µM)
[3]
  IC50: 260 nM
Rattus norvegicus [4]
  Cmax: 110 ng/mL
[5]
  IC50: 0.4 nM

## Cn1cc(C2=C(c3cccc(NCCCO)c3)C(=O)NC2=O)c2ccccc21
[3]
  IC50: 740 nM
[5]
  IC50: 1 nM

## COc1cccc(C2=C(c3cn(C)c4ccccc34)C(=O)NC2=O)c1
Mus musculus [6]
  AUC: BLD
[2]
  solubility: < 0.5 µg/mL
[3]
  IC50: 6000 nM
[5]
  IC50: 90 nM
Mus musculus [7]
  Cmax: BLD

## Cn1cc(C2=C(c3cccs3)C(=O)NC2=O)c2ccccc21
[3]
  IC50: 8900 nM
[5]
  IC50: 22 nM

## Cn1cc(C2=C(c3ccccc3Cl)C(=O)NC2=O)c2ccccc21
[3]
  IC50: 760 nM
[5]
  IC50: 3.6 nM

## Cn1cc(C2=C(c3cccc(OCC(O)CO)c3)C(=O)NC2=O)c2cc(F)ccc21 (racemic)
[2]
  solubility: 2.8 µg/mL (≈ 6.82 µM)
[3]
  IC50: 2200 nM
[5]
  IC50: 1.8 nM

## Cn1cc(C2=C(N3CCOCC3)C(=O)NC2=O)c2ccccc21
[5]
  IC50: 8200 nM

## COc1cccc(C2=C(c3cn(C)c4cc(C)ccc34)C(=O)NC2=O)c1
[3]
  IC50: 2900 nM
[5]
  IC50: 35 nM

## Cn1cc(C2=C(Nc3ccccc3)C(=O)NC2=O)c2ccccc21
[5]
  IC50: 350 nM

## Cn1cc(C2=C(c3cccc(N)c3)C(=O)NC2=O)c2ccccc21
[3]
  IC50: 1900 nM
[5]
  IC50: 1.8 nM

## Cn1cc(C2=C(c3ccc(-c4ccccc4)cc3)C(=O)NC2=O)c2ccccc21
[5]
  IC50: 730 nM

## Cn1cc(C2=C(c3c4n(c5ccccc35)CCN(C(N)=S)C4)C(=O)NC2=O)c2ccccc21
[3]
  IC50: 1050 nM
[5]
  IC50: 10 nM

## Nc1nc(NCCNc2ncc(-c3ncc[nH]3)c(-c3ccc(Cl)cc3Cl)n2)ccc1[N+](=O)[O-]
[5]
  IC50: 0.56 nM

## COc1ccc(C2=C(c3cn(C)c4ccccc34)C(=O)NC2=O)cc1OC
[3]
  IC50: 6600 nM
[5]
  IC50: 6.6 nM

## CN(C)c1nc2ccc1CCCN1C=C(C3=C(C(=O)NC3=O)c3cn(c4ccccc34)CCC2)N2C=CC=CC12 (stereo not drawn)
[5]
  IC50: 7 nM

## Cn1cc(C2=C(Oc3ccccc3)C(=O)NC2=O)c2ccccc21
[5]
  IC50: 2800 nM

## COc1cccc(C2=C(c3cn(C)c4cccc(OC)c34)C(=O)NC2=O)c1
[5]
  IC50: 1300 nM

## COc1cccc(C2=C(c3cn(C)c4ccc(Cl)cc34)C(=O)NC2=O)c1
[3]
  IC50: 1400 nM
[5]
  IC50: 6.4 nM

## Cn1cc(C2=C(c3cccnc3)C(=O)NC2=O)c2ccccc21
[3]
  IC50: > 30000 nM
[5]
  IC50: 42 nM

## COc1ccc(C2=C(c3cn(C)c4ccccc34)C(=O)NC2=O)c(OC)c1
[3]
  IC50: 5500 nM
[5]
  IC50: 2.4 nM

## COc1cccc(C2=C(c3cn(C)c4cc(F)ccc34)C(=O)NC2=O)c1
[3]
  IC50: 4200 nM
[5]
  IC50: 31 nM

## Cn1cc(C2=C(Sc3ccccc3)C(=O)NC2=O)c2ccccc21
[5]
  IC50: 2000 nM

## COc1ccc(OC)c(C2=C(c3cn(C)c4ccccc34)C(=O)NC2=O)c1
[3]
  IC50: 380 nM
[5]
  IC50: 22 nM

## COc1cccc(C2=C(c3c(C)n(C)c4ccccc34)C(=O)NC2=O)c1
[5]
  IC50: 220 nM

## Cn1cc(C2=C(c3cccc(NCC(O)CO)c3)C(=O)NC2=O)c2cc(F)ccc21 (racemic)
Aurora kinase A
  Kd: 40000 nM
[8]
  Kd: 14000 nM
[9]
  Kd: 87 nM
Aurora kinase C
  Kd: 23000 nM
[10]
  Kd: 10 nM
[11]
  Kd: 69 nM
[12]
  Kd: 410 nM
[13]
  Kd: 1.5 nM
Aurora kinase B
  Kd: 40000 nM
[14]
  Kd: 40000 nM
[15]
  Kd: 80 nM
[16]
  Kd: 41 nM
[17]
  Kd: 23000 nM
Rattus norvegicus [18]
  Activity: Active
[2]
  solubility: 104 µg/mL (≈ 254 µM)
[19]
  Kd: 6800 nM
[20]
  Kd: 16 nM
[21]
  Kd: 6700 nM
[22]
  Kd: 40000 nM
[23]
  Kd: 230 nM
Rattus norvegicus [24]
  Activity: Active
[25]
  Kd: 40000 nM
[26]
  Kd: 40000 nM
[27]
  Kd: 32 nM
[28]
  Kd: 110 nM
[3]
  IC50: 400 nM
Rattus norvegicus [29]
  Activity: Active
[30]
  Kd: 310 nM
[31]
  Kd: 40000 nM
[32]
  Kd: 150 nM
[33]
  Kd: 5600 nM
[34]
  Kd: 110 nM
[35]
  Kd: 40000 nM
[36]
  Kd: 320 nM
Rattus norvegicus [37]
  Activity: Active
[38]
  Kd: 40000 nM

## Cn1cc(C2=C(N(C(=O)OC(C)(C)C)c3ccccc3)C(=O)NC2=O)c2ccccc21
[5]
  IC50: 3100 nM
